Rows were chosen to be rich in hits. Some 3.4% of all compounds tested hit in one or more screens of this group.
ANO1 block: TMEM16A chloride channel inhibitors, primary screen, cell-based, HTS; HEK293 TMEM16A/YFP iodide influx fluorescence, ionomycin; Anoctamin-1 (Mus musculus), Q8BHY3; AID 588511, 2011; normalized B-score (activity score, 25-100; higher = stronger inhibition) at 10 µM; hit rate 1.2% among 310,000;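 active = ratio plate-corrected score three or more library SD toward inhibition, starting fluorescence score within five deviations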;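 note: score derived from kinetic fluorescence span divided by baseline fluorescence per well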
beta cell repl: inducers of MIN6 beta-cell proliferation, primary screen, ATP luminescence, uHTS. hit rate 0.29% among 330,000. proliferation, % at 10 µM. MIN6 cells proliferation, ATPlite luminescence, 48 h; cells starved in 0.2% serum; 100% = growth in 10% serum;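 active = compounds whose signal lies at least 3.5 SD above the mean of all wells on their plate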;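 note: 0% = DMSO-treated cells in low-serum medium and 100% = 10% serum control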
MC4R antag cAMP: MC4R antagonists of cAMP signaling, primary screen, cell-based, TR-FRET, antagonist arm of biased-ligand search | Melanocortin receptor 4 (Homo sapiens), P32245 | MC4R-expressing cells, MTII-stimulated cAMP, LANCE TR-FRET | inhibition, % at 6.5 µM | hit rate 0.48% among 360,000;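 active = inhibition above its plate's cutoff, the mean of tested wells on that plate plus 3 SD, cut at about 29% in these data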;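 note: 0% = Melanotan II alone and 100% = Melanotan II plus saturating MCL0020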
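system = U2OS cells with stable human MC4R expression | also added = Melanotan II challenge after compound preincubation | dosing = one concentration, 6.5 µM nominal | incubation = compound 30 min, challenge 1 h, detection 1 h | measured by = TR-FRET with Eu-cAMP and labeled anti-cAMP, 671 nm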
TMEM16A act: TMEM16A chloride channel activators or potentiators, primary screen, cell-based, HTS; Anoctamin-1 (Mus musculus), Q8BHY3; HEK293 TMEM16A/YFP-H148Q/I152L, iodide quench fluorescence; hits give low values; B-score at 10 µM; hit rate 0.3% among 340,000; AID 623877, 2012;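 active = fluorescence-ratio B-score plate-corrected deviation score at least 3 library SD below zero, with starting fluorescence score within 5 deviations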;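 note: channel opened by trigger with iodide after compound preincubation; score built on the fluorescence ratio of max minus min over baseline; more negative score means more quench and so TMEM16A activation or potentiation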
MC4R ag barr: MC4R agonists recruiting beta-arrestin, primary screen, cell-based, luminescence, agonist arm of biased-ligand search; U2OS MC4R beta-arrestin complementation; percent of melanotan II response, DMSO zero; activation, % at 8.9 µM; hit rate 0.98% among 360,000;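 active = activation above a per-plate cutoff, the mean activation of sample wells on that plate plus 3 SD, cut at about 8% in these data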
HTR2A ag: mouse Htr2a agonists via beta-arrestin recruitment, primary screen, cell-based, luminescence; AID 624169, 2012; hit rate 0.66% among 360,000; CHO-K1 mHTR2A beta-arrestin complementation; percent of 30 µM serotonin response; activation, % at 7.6 µM; 5-hydroxytryptamine receptor 2A (Mus musculus), P35363;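 active = activation above a run cutoff, the mean activation of all tested compounds plus 3 SD, cut at about 14% in these data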;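 note: 0% = plate median of compound wells and 100% = 30 µM serotonin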
Target sequence (P35363 whole entry, looked up): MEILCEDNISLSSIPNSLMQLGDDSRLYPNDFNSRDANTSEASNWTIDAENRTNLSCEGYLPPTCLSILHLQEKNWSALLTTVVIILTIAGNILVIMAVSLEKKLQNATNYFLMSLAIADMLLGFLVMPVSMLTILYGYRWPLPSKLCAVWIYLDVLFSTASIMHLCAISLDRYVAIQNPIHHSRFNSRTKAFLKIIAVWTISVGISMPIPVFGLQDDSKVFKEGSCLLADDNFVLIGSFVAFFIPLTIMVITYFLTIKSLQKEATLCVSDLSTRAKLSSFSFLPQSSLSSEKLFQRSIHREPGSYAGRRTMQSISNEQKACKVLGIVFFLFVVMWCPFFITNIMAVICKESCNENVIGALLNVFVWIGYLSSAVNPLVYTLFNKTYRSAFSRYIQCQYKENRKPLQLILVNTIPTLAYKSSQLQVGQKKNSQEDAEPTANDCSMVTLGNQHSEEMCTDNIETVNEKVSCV
TMEM16A reconf: TMEM16A chloride channel inhibitors, confirmation, cell-based, re-confirmation; hit rate 39% among 2,300; HEK293 TMEM16A/YFP-H148Q, iodide quench fluorescence; ionomycin added to raise cell calcium; inhibition, % at 10 µM; shares compounds with ANO1 block;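 active = mean duplicate percent inhibition, scaled so buffer wells are 0 and the reference blocker 100, over three buffer SD above buffer mean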
TMEM16A Ca cntr: calcium mobilization in TMEM16A/YFP HEK293 cells, confirmation, counter-screen for TMEM16A inhibitor project; shares compounds with ANO1 block; Fluo4 calcium mobilization; calcium response (% of ionomycin), % at 10 µM; hit rate 2% among 2,300; AID 652231, 2013;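 active = duplicate-averaged calcium signal over 20% of the ionomycin maximum, relative to buffer baseline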;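 note: each well's signal is peak minus trough fluorescence divided by its pre-addition baseline; 0% = buffer wells and 100% = ionomycin wells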
YFP-HEK293 quench: iodide YFP quench changes in parental YFP-HEK293, counter-screen for TMEM16A inhibitor project, cell-based; shares compounds with ANO1 block; ionomycin; YFP ratio F(max-min)/F0 at 10 µM; 2,300 tested, under 10 active; AID 652233, 2013;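 active = yellow fluorescent protein signal ratio exceeding the buffer control mean by over 5 SD of those controls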;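 note: ratio is mean of duplicate wells from kinetic YFP trace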
ClC-1 rat inh: ClC-1 chloride channel inhibition, selectivity assay for TMEM16A inhibitor project, cell-based, voltage-dependent ClC-1; shares compounds with ANO1 block; CHO ClC-1-YFP, iodide influx fluorescence quench; iodide control reads 0, buffer control 100; ratio percent, % at 10 µM; 2,300 tested, under 10 active; AID 652236, 2013;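 active = duplicate-mean ratio percent above the mean of iodide-only control wells, which defines zero, plus 5 of their SD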;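 note: higher percent means stronger block of ClC-1 iodide influx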
* = called active by the depositor; i = inactive; nt = not tested or not shown.

SMILES	ANO1 block	beta cell repl	MC4R antag cAMP	TMEM16A act	MC4R ag barr	HTR2A ag	TMEM16A reconf	TMEM16A Ca cntr	YFP-HEK293 quench	ClC-1 rat inh
CN(C(=O)C1CCC(=O)N(C2CC2)C1)C1CCCCC1 (centres undefined)	i	1	4	i	-2	0	nt	nt	nt	nt
CCOC(=O)c1ccc(-n2[nH]c(-c3ccccc3)cc2=O)cc1	100*	-6	8	i	-1	3	i	i	-0.89	-4
Cc1ccc(NC(=O)CN(C)C(=O)COC(=O)CNS(=O)(=O)c2ccc(F)c(F)c2F)cc1	i	-6	3	i	-1	7	nt	nt	nt	nt
CCOC(=O)C(CCC(=O)O)(CCC(C)C)c1csc(N)n1 (centres undefined)	100*	0	7	i	-2	3	i	i	-0.97	-14
O=S(=O)(Nc1cccc2ccccc12)c1cccs1	i	2	0	i	-3	1	nt	nt	nt	nt
Cc1ccc(C2(C)NC(=O)N(CC(=O)N(C)CC(=O)Nc3cccc4ccccc34)C2=O)cc1 (centres undefined)	i	2	2	i	-1	-3	nt	nt	nt	nt
COc1ccccc1-c1csc(Nc2ccc(Oc3ccccc3)cc2)n1	nt	nt	nt	nt	nt	-4	nt	nt	nt	nt
Cn1c(=O)n(C)c2cc(S(=O)(=O)Nc3ccccc3O)ccc21	i	-3	8	i	-2	1	nt	nt	nt	nt
COc1ccc(C)cc1-n1nnnc1SCc1cc(=O)n2cc(C)ccc2n1	25*	-2	9	i	-1	3	i	i	-0.97	-16
COc1ccc(C2CC(c3ccccc3)=NN2S(=O)(=O)c2ccccc2)cc1 (centres undefined)	i	-4	-7	i	0	1	55%*	i	-0.84	2
COc1ccc(OC(F)(F)F)cc1CC1(C)C(=O)Nc2ccc(S(=O)(=O)NC3CCCCC3)cc21 (centres undefined)	nt	nt	8	nt	4	6	nt	nt	nt	nt
OCCNc1nc(Nc2ccc(Br)cc2)nc2ccccc12	25*	-5	nt	nt	nt	nt	22%*	i	-1.4	-8
O=[N+]([O-])c1c(Nc2ccccc2O)ccc2nonc12	i	-2	7	i	-3	-4	nt	nt	nt	nt
O=c1c2ccccc2c(C=Nc2cccc(O)c2)c(O)n1-c1ccc2c(c1)OCO2	25*	-6	-11	i	2	4	i	i	-1.3	3
C=C[C@](C)(CC[C@@]1(C)C(C)CC(OC2OC(C)C(OC3OC(COC(C)=O)C(O)C(O)C3O)C(O)C2O)[C@@]2(C)C(C)=CCCC12)OC1OC(C)C(O[C@@H]2O[C@@H](C)C(O)C(O)[C@H]2O)C(O)C1O (some centres undefined)	nt	-1	6	i	1	5	nt	nt	nt	nt
CC1(C)CC(=O)C(CCC(=O)c2ccccc2)C(C)(C)N1 (centres undefined)	25*	-1	-6	i	0	4	i	i	-1.1	-14
O=C(CNc1cccc(F)c1)N1CCc2ccccc2C1	i	-2	3	i	4	-6	nt	nt	nt	nt
COc1ccc(N2Nc3n[nH]c(N)c3N2)cc1	i	2	-8	i	0	2	i	i	-1.1	-4
CCc1ccc(NC(=S)N(Cc2ccccc2)Cc2ccccn2)cc1	25*	-6	8	i	-1	-6	i	i	-1.2	-8
CC1(C)CC2CC(C)(CN2S(=O)(=O)c2ccc(N)cc2)C1 (centres undefined)	25*	-4	-2	i	0	0	i	i	-0.92	0
COCCNC(=O)c1ccc2c(=O)n(Cc3ccco3)c(SCC(=O)NC3CCCCC3)nc2c1	i	0	21	i	-2	0	i	i	-1	-6
O=C(CSc1nc2ccccc2c(=O)n1CC1CCCO1)NCC1CCCO1 (centres undefined)	100*	3	8	i	-3	0	i	i	-1.2	-8
C=CCN(CC=C)C(=O)Nc1cc(Cl)ccc1OC	25*	2	5	i	-1	-1	i	i	-1.1	-5
Cc1cc(Br)ccc1SCC(=O)OCC(O)=C(C#N)c1nc2ccccc2[nH]1	nt	nt	7	i	6	-1	nt	nt	nt	nt
CC1CCC(NC(=O)CCS(=O)(=O)c2ccc3c(c2)NC(=O)C(C)S3)CC1 (centres undefined)	i	1	7	i	0	3	nt	nt	nt	nt
SMILES	ANO1 block	beta cell repl	MC4R antag cAMP	TMEM16A act	MC4R ag barr	HTR2A ag	TMEM16A reconf	TMEM16A Ca cntr	YFP-HEK293 quench	ClC-1 rat inh
CCOCC(=O)Nc1cc(C(F)(F)F)ccc1Oc1cccc(Br)c1	25*	-1	8	i	2	-5	18%*	i	-1.1	-9
C=C(C)C1CC=C(C)/C(=N/NC(=O)CNc2ccc(OCC)cc2)C1 (centres undefined)	25*	-5	4	i	5	-5	i	i	-1.1	0
Cc1cc(N)ccc1NC(=O)c1ccccc1	100*	0	3	i	1	0	i	i	-1.1	-6
CC1(C(=O)Nc2cccc(OC(F)(F)F)c2)Cc2c(-c3ccc4c(c3)OCO4)ccnc2O1 (centres undefined)	nt	nt	-10	nt	2	-1	nt	nt	nt	nt
O=C(Nc1ccccc1)N1CCN(Cc2ccc3c(c2)OCO3)CC1	100*	4	2	i	0	-1	i	i	-1.2	2
CCNC(=O)C1CC(=O)N(c2ccc(Br)cc2)C1 (centres undefined)	i	-2	7	i	-1	3	i	i	-0.97	-4
COc1ccc(NC(=O)C2CC3CCC2C3)c(OC)c1 (centres undefined)	i	1	-5	i	-1	-1	nt	nt	nt	nt
COc1ccc(C(=O)CC(=O)C(=O)Nc2cccc(C(C)=O)c2)cc1	i	-1	13	i	1	5	nt	nt	nt	nt
